Source: the array DNA melting data of Ke et al. (doi:10.1101/2024.01.08.574731)

Key:
[1] = folding enthalpy; higher = less favourable; fluorescence melt of hairpins on a sequencing array, two-state fit; conditions: sodium 0.088 M
In short: (§1)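 Folding enthalpy and melting temperature come from bootstrapped two-state fits to Cy3 fluorescence of library hairpins carrying annealed Cy3 and quencher oligos on a sequenced MiSeq flow cell. Imaging was done in 50 mM Na-HEPES pH 8.0, 25 mM NaCl, stepping by 2.5 °C up to 60 °C, and signals were normalised to pre-quench Cy3 and to control constructs. Results of four replicates were combined by inverse variance, and fitted temperatures were raised by 9.35 °C to match UV melts.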

[2] = melting temperature; fluorescence melt of hairpins on a sequencing array, two-state fit, raised by 9.35 °C to match UV melts; conditions: sodium 0.088 M
In short: as §1

| Sequence | folding enthalpy [1] [kcal/mol] | Tm [2] [°C] |
| --- | --- | --- |
| GGAACCGAAAGGTATCC ((((((....))).))) | -18.2 | 40.8 |
| GACCACGAAAGTGGCGTC ((((((....)))..))) | -12.5 | 45.6 |
| GCAACGCGAAAGCACTGC (((..((....))..))) | -11.4 | 41.4 |
| GATCTGACTCAGATC ((((((...)))))) | -33.7 | 46.8 |
| GAGTACCCGAAAGGGCTC (((..(((....)))))) | -15.3 | 32.4 |
| GTGAATACGAAAGTACAC (((..(((....)))))) | -12.5 | 27.5 |
| GGGCCAACGAAAGTTCCC (((..(((....)))))) | -14.4 | 30.4 |
| GGTACTCCGAAAGGAACC (((..(((....)))))) | -9.52 | 25.4 |
| GATCCCGAAAGGGGAATC ((((((....)))..))) | -12.3 | 36.1 |
| GCGGGTTTCCGC ((((....)))) | -28.2 | 59.2 |
| GCCGAGCGAAAGCTGAGC ((..(((....)))..)) | -11.2 | 51.2 |
| GCTACGCGAAAGCTCAGC (((..((....))..))) | -13.1 | 37 |
| GCTGGCGAAAGCCTCAGC ((((((....)))..))) | -14.7 | 46.6 |
| GAGAACGAAAGTTCCTC ((((((....))).))) | -14.2 | 42.7 |
| GATCCTCTTAGGATC ((((((...)))))) | -35.3 | 55.2 |
| GATCAGGCGACTGATC ((((((....)))))) | -36.8 | 56.4 |
| ACCGAGAAATCGGT (((((....))))) | -18.3 | 49.5 |
| GATACGGGAAACCGCATC (((.(((....))).))) | -24.8 | 41.4 |
| GATCTGCCACCAGATC ((((((....)))))) | -35.1 | 48.7 |
| GTCAAACCGAAAGGTGAC (((..(((....)))))) | -21.3 | 45.4 |
| GGACTCGAAAGAGGATCC ((((((....)))..))) | -17.9 | 37 |
| GACTGACGAAAGTCGGTC (((.(((....))).))) | -37.2 | 62 |
| GGTCCCGGAAACGAGACC ((((.((....)).)))) | -32 | 49.6 |

| Sequence | folding enthalpy [1] [kcal/mol] | Tm [2] [°C] |
| --- | --- | --- |
| GCTCCCGCGAAAGCGAGC (((..(((....)))))) | -10.7 | 37.5 |
| GAGGGCGGAAACACCCCC (.(((.(....).))).) | -16.4 | 30.9 |
| GATCCGTTGACGGATC ((((((....)))))) | -39.1 | 61.8 |
| GTGTATGGAAACATGCAC (((.(((....))).))) | -33.9 | 48.9 |
| GGTAACGAAAGTTGGACC ((((((....)))..))) | -15.5 | 26.8 |
| GATCGGTGAACCGATC ((((((....)))))) | -43.4 | 61 |
| GAACACGAAAGTGTTC ((((((....)))))) | -30.9 | 69 |
| GCGATAGCGAAAGCTCGC (((..(((....)))))) | -18.5 | 51.5 |
| GATTCTGAAAAGAATC ((((((....)))))) | -33.1 | 50 |
| GGTCGTCGAAAGACACC (((.(((....)))))) | -22.1 | 52.1 |
| GTTTCACGAAAGTGCAAC (((.(((....))).))) | -26.9 | 41.1 |
| GCGCAGCGAAAGCCACGC (((..((....))..))) | -9.86 | 42.4 |
| GCGAGCGAAAGCTACCGC ((((((....)))..))) | -18.8 | 48.1 |
| GATCTGTACCCAGATC ((((((....)))))) | -36.4 | 47.5 |
| AAACGGAAACGTTT (((((....))))) | -21.3 | 45.1 |
| GGGTACGGAAACGCACCC ((((.((....)).)))) | -49.4 | 52.3 |
| GCTTGACGAAAGTCGAGC (((.(((....))).))) | -39 | 63.1 |
| GATCAGCATCCTGATC ((((((....)))))) | -32.5 | 48 |
| TGTTTGAAAAAACA (((((....))))) | -8.4 | 29.3 |
| GCCAATGGAAACATTGGC (((((((....))))))) | -38.3 | 67.8 |
| GATCAAAGGCTTGATC ((((((....)))))) | -31.5 | 41 |
| GATCAAGATGTTGATC ((((((....)))))) | -28 | 43.5 |
| GACGAAGGAAACTTCATC ((.((((....)))).)) | -14.7 | 26.9 |

| Sequence | folding enthalpy [1] [kcal/mol] | Tm [2] [°C] |
| --- | --- | --- |
| GGCCTCGGAAACGGGGCC ((((.((....)).)))) | -35.3 | 66.6 |
| GAGTGCGAAAGCATGCTC ((((((....)))..))) | -15 | 43.4 |
| GACGTAGGAAACTGTGTC (((..((....))..))) | -9.59 | 25.7 |
| GATCTAGGAAACTAGATC (((((((....))))))) | -43.1 | 51.9 |
| GCCCCGCGAAAGCCCGGC (((..((....))..))) | -14.7 | 38.9 |
| GCTTGCGAAAGCAGAGC ((((((....))).))) | -18.6 | 52.7 |
| GTAGATCGAAAGATTTAC (((.(((....))).))) | -30.4 | 39.5 |
| GCATCGGGAAACCAATGC ((((.((....)).)))) | -29 | 42.2 |
| GAGAACGAAAGTTATCTC ((((((....)))..))) | -26 | 43 |
| GATCTCTACTGAGATC ((((((....)))))) | -41.6 | 53.2 |
| CGTCCGCGGAAACGCACG (((..(((....)))))) | -12 | 33.5 |
| GTAACCGAAAGGTCTAC ((((((....))).))) | -13.4 | 35.5 |
| GGTACCGAAAGGTCTACC ((((((....)))..))) | -15 | 33.9 |
| GTCGCGGGAAACCGCAAC ((.((((....)))).)) | -13.3 | 44.1 |
| GGCTGAGGAAACTCAACC ((.((((....)))).)) | -32.5 | 41.2 |
| GATCGACGAAAGTCAATC (((.(((....))).))) | -20.5 | 40.3 |
| GCGCCCGAAAGGGTCCGC ((((((....)))..))) | -14.8 | 56.2 |
| GTGATGGGAAACTGTCAC ((((..(....)..)))) | -32.5 | 39.1 |
| GATCCAACGGTGGATC ((((((....)))))) | -43.3 | 49 |
| GTAGGACGAAAGTCTAC (((.(((....)))))) | -17.2 | 43 |
| GTTCACCGAAAGGTAAC (((.(((....)))))) | -16.3 | 36.3 |
| GTCTTCGAAAGAAGTGAC ((((((....)))..))) | -13.3 | 34 |
| GAAATCCCGAAAGGGTTC (((..(((....)))))) | -9.79 | 26.2 |

| Sequence | folding enthalpy [1] [kcal/mol] | Tm [2] [°C] |
| --- | --- | --- |
| GATCACTCAGGTGATC ((((((....)))))) | -37 | 57.4 |
| GACCTTCCGAAAGGAGTC (((..(((....)))))) | -11.8 | 26.4 |
| GGTTGGGGAAACTCGACC (((.(.(....).).))) | -23.2 | 39.5 |
| GCCTCCGAAAGGACTGGC ((((((....)))..))) | -27.8 | 44.4 |
| GCCATGCGAAAGCTTCGC ((.(.((....)).).)) | -8.18 | 47.3 |
| GCCCTGCGAAAGCAGAGC ((.((((....)))).)) | -18.8 | 60.4 |
| GGACCAGGAAACTGACCC ((..(((....)))..)) | -10.6 | 23.5 |
| GAGAGGGGAAACTCTCTC (((((.(....).))))) | -26.2 | 49.4 |
| GCTCCTCCGAAAGGAAGC (((..(((....)))))) | -15.9 | 34.2 |
| GCTGGGCGAAAGCACGGC ((.(.((....)).).)) | -21.2 | 69.1 |
| GATCGGTAGCCCGATC ((((((....)))))) | -30.1 | 56.3 |
| GGTAGCCGAAAGGCAACC (((.(((....))).))) | -23.8 | 57.9 |
| GCGACCACGAAAGTGCGC (((..(((....)))))) | -20.9 | 48.5 |
| GATCCGTGTGCGGATC ((((((....)))))) | -38.8 | 66.7 |
| GTCCACGAAAGTGGAGAC ((((((....)))..))) | -9.62 | 48.7 |
| GATCCGCGAAAGCGTATC (((.(((....))).))) | -18.4 | 43.4 |
| GAGGGCGGAAACGCTCTC (((.(((....))).))) | -31.9 | 57.2 |
| GATCCGATATCGGATC ((((((....)))))) | -39.9 | 59.2 |
| GATCTTCACGAAGATC ((((((....)))))) | -40.1 | 49.2 |
| GATCAAATACTTGATC ((((((....)))))) | -33.2 | 39.9 |
| GATCTGCTTGCAGATC ((((((....)))))) | -40.1 | 67.3 |
| GATCAAAATATTGATC ((((((....)))))) | -26.6 | 38.6 |
| GATCCCTGTTGGGATC ((((((....)))))) | -42.8 | 62 |
